Assays:
[1] = test system: EMT-6 murine breast cancer cells; test: functional assay: cell viability; assay type: cell-based; settings: for cytotoxicity (in words): EMT-6 cells, cell viability assay
Summary of the method: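 EMT-6 murine breast cancer cells grown in DMEM with 10% FBS and penicillin/streptomycin at 37 °C, 5% CO2; seeded 5 × 10^3 cells/well 24 h before dosing. Test compound in DMSO serially diluted in medium (final DMSO ≤1.0%), 24 or 48 h exposure. MTS reagent 1–2 h at 37 °C, A490. Viability relative to untreated cells; EC50 from dose–response curves; triplicate, mean ± SEM of three experiments.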

σ2 receptor = molecular target: T1, σ2 receptor (Rattus norvegicus, UniProt Q5U3Y7); assay type: binding; settings: for increase of σ2 binding affinity compared to 26 / increase of selectivity for σ2 compared to 26: relative to nonsubstituted 1H-[1,2,3]triazole carboxamide analogue 26; for lower binding affinity for σ2 receptor than corresponding methoxy-substituted congeners: 39e and 39f versus 39b and 39c
T1 sequence (Q5U3Y7 1-176): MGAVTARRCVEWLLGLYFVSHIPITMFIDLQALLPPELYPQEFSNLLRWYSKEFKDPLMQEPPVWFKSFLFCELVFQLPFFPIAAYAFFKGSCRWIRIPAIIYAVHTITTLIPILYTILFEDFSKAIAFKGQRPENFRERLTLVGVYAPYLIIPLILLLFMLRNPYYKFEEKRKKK

increase of σ2 binding affinity compared to 26 (σ2 receptor) [fold]	increase of selectivity for σ2 compared to 26 (σ2 receptor) [fold]	Structure (SMILES)	also measured
–	–	Fc1ccc(-n2cc(CCCCN3CCC4(CC3)OCc3ccccc34)c3ccccc32)cc1 [siramesine, reference compound]	cytotoxicity (in words) [1]: potent cytotoxicity
–	–	COc1cc2c(cc1OC)CN(CCCCNC(=O)c1cn(Cc3cccc(O)c3)nn1)CC2 [39e, N-(4-(6,7-Dimethoxy-3,4-dihydro-1H-isoquinolin-2-yl)butyl)-1-(3-hydroxybenzyl)-1H-1,2,3-triazole-4-carboxamide]	lower binding affinity for σ2 receptor than corresponding methoxy-substituted congeners (σ2 receptor): 2 fold
–	–	COc1cc2c(cc1OC)CN(CCCCNC(=O)c1cn(Cc3ccc(O)cc3)nn1)CC2 [39f, N-(4-(6,7-Dimethoxy-3,4-dihydro-1H-isoquinolin-2-yl)butyl)-1-(4-hydroxybenzyl)-1H-1,2,3-triazole-4-carboxamide]	lower binding affinity for σ2 receptor than corresponding methoxy-substituted congeners (σ2 receptor): 2 fold
682	817	COc1cc2c(cc1OC)CN(CCCCNC(=O)c1cn(-c3ccccc3OC)nn1)CC2 [24d, N-(4-(6,7-Dimethoxy-3,4-dihydro-1H-isoquinolin-2-yl)butyl)-1-(2-methoxyphenyl)-1H-1,2,3-triazole-4-carboxamide]	–
82	34	COc1cc2c(cc1OC)CN(CCCCNC(=O)c1cn(Cc3ccccc3)nn1)CC2 [39d, 1-Benzyl-N-(4-(6,7-dimethoxy-3,4-dihydro-1H-isoquinolin-2-yl)-butyl)-1H-1,2,3-triazole-4-carboxamide]	–
–	–	COc1cccc(Cn2cc(C(=O)NCCN3CCc4cc(OC)c(OC)cc4C3)nn2)c1 [40e, N-(2-(6,7-Dimethoxy-3,4-dihydro-1H-isoquinolin-2-yl)ethyl)-1-(3-methoxybenthyl)-1H-1,2,3-triazole-4-carboxamide]	σ2 binding affinity lower than the 4-carbon spacer congeners (σ2 receptor; 2-carbon spacer 40a–40f versus 24d–24f and 39a–39c): 20 fold
341	629	COc1cccc(-n2cc(C(=O)NCCCCN3CCc4cc(OC)c(OC)cc4C3)nn2)c1 [24e, N-(4-(6,7-Dimethoxy-3,4-dihydro-1H-isoquinolin-2-yl)butyl)-1-(3-methoxyphenyl)-1H-1,2,3-triazole-4-carboxamide]	–
96	110	COc1cccc(Cn2cc(C(=O)NCCCCN3CCc4cc(OC)c(OC)cc4C3)nn2)c1 [39b, N-(4-(6,7-Dimethoxy-3,4-dihydro-1H-isoquinolin-2-yl)butyl)-1-(3-methoxybenzyl)-1H-1,2,3-triazole-4-carboxamide]	–
105	198	COc1ccccc1Cn1cc(C(=O)NCCCCN2CCc3cc(OC)c(OC)cc3C2)nn1 [39a, N-(4-(6,7-Dimethoxy-3,4-dihydro-1H-isoquinolin-2-yl)butyl)-1-(2-methoxybenzyl)-1H-1,2,3-triazole-4-carboxamide]	–
205	63	COc1ccc(Cn2cc(C(=O)NCCCCN3CCc4cc(OC)c(OC)cc4C3)nn2)cc1 [39c, N-(4-(6,7-Dimethoxy-3,4-dihydro-1H-isoquinolin-2-yl)butyl)-1-(4-methoxybenzyl)-1H-1,2,3-triazole-4-carboxamide]	–
–	–	COc1cc2c(cc1OC)CN(CCCCNC(=O)c1cc(-n3cc(CN(C)C)nn3)ccc1OCCF)CC2 [compound 65, N-(4-(6,7-Dimethoxy-3,4-dihydroisoquinolin-2(1H)-yl)butyl)-5-(4-((dimethylamino)methyl)-1H-1,2,3-triazol-1-yl)-2-(2-fluoroethoxy)benzamide]	σ2 binding affinity lower than lead compound 8 (σ2 receptor; 65 versus lead compound 8): 14 fold; σ2 binding affinity lower than lead compound 9 (σ2 receptor; 65 versus lead compound 9): 89 fold

Structure (SMILES)	increase of σ2 binding affinity compared to 26 (σ2 receptor) [fold]	increase of selectivity for σ2 compared to 26 (σ2 receptor) [fold]	also measured
COc1ccc(-n2cc(C(=O)NCCCCN3CCc4cc(OC)c(OC)cc4C3)nn2)cc1 [24f, N-(4-(6,7-Dimethoxy-3,4-dihydro-1H-isoquinolin-2-yl)butyl)-1-(4-methoxyphenyl)-1H-1,2,3-triazole-4-carboxamide]	186	–	cytotoxicity (in words) [1]: did not induce cytotoxicity; agonist/antagonist classification at the σ2 receptor ([1]; based on cytotoxicity in EMT-6 cells relative to siramesine): antagonist

Source: article PMC6818095 (Journal of medicinal chemistry, 2014)
